Measured values: ChEMBL document CHEMBL1157362, “Pharmacokinetics of the anti-human immunodeficiency virus agent 1-(beta-D-dioxolane)thymine in rhesus monkeys” (Antimicrob Agents Chemother, 2007)
Values belong to the compound of their own block, whether it stands above or below them.

Tests used:
[1] = Cmax in rhesus monkey; format: ADME, organism-based, Macaca mulatta; conditions: in vivo
[2] = Oral bioavailability in rhesus monkey at 60 mg/kg; format: ADME, organism-based, Macaca mulatta; conditions: in vivo
[3] = Terminal phase half life in rhesus monkey; format: ADME, organism-based, Macaca mulatta; conditions: in vivo
[4] = Systemic clearance in rhesus monkey at 33.3 mg/kg, iv; format: ADME, organism-based, Macaca mulatta; set-up: dose 33.3 mg/kg, route intravenous; conditions: in vivo
How it was run: (§1)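 Rhesus monkeys (three) got a single 33.3 mg/kg dose orally by gastric intubation in water, then i.v. in saline after a washout of at least 4 weeks. Animals were under ketamine/Telazol anesthesia. Femoral-vein blood was drawn at 0–24 h. Serum was acetonitrile-extracted with AZT internal standard and assayed by HPLC-UV at 266 nm. Parameters came from a simultaneous two-compartment fit weighted 1/(predicted)2. F was from AUCoral = F x AUCi.v.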

[5] = Central volume of distribution in rhesus monkey at 33.3 mg/kg, iv; format: ADME, organism-based, Macaca mulatta; set-up: dose 33.3 mg/kg, route intravenous; conditions: in vivo, read-out: Vc; how it was run: as §1
[6] = Terminal phase half life in rhesus monkey at 33.3 mg/kg, iv; format: ADME, organism-based, Macaca mulatta; set-up: dose 33.3 mg/kg, route intravenous; conditions: in vivo; how it was run: as §1
[7] = Volume of distribution at steady state in rhesus monkey at 33.3 mg/kg, iv; format: ADME, organism-based, Macaca mulatta; set-up: dose 33.3 mg/kg, route intravenous; conditions: in vivo, read-out: Vdss; how it was run: as §1
[8] = AUC in rhesus monkey at 33.3 mg/kg, iv; format: ADME, organism-based, Macaca mulatta; set-up: dose 33.3 mg/kg, route intravenous; conditions: plasma; how it was run: as §1
[9] = Mean residence time in rhesus monkey at 33.3 mg/kg, iv; format: ADME, organism-based, Macaca mulatta; set-up: dose 33.3 mg/kg, route intravenous; conditions: in vivo; how it was run: as §1
[10] = Renal clearance in rhesus monkey at 33.3 mg/kg, iv; format: ADME, organism-based, Macaca mulatta, Kidney; set-up: dose 33.3 mg/kg, route intravenous; conditions: in vivo, read-out: CL_renal (converted)
How it was run: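 Renal clearance was derived by fitting 0–8 h urinary excretion (HPLC-UV) to dXu/dt = Clrenal x Cp. Cp was the serum concentration predicted by the two-compartment serum fit, and the urine fit was unweighted. Dose was 33.3 mg/kg.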

[11] = AUC in rhesus monkey at 33.3 mg/kg, po; format: ADME, organism-based, Macaca mulatta; set-up: dose 33.3 mg/kg, route oral; conditions: plasma; how it was run: as §1
[12] = Mean residence time in rhesus monkey at 33.3 mg/kg, po; format: ADME, organism-based, Macaca mulatta; set-up: dose 33.3 mg/kg, route oral; conditions: in vivo; how it was run: as §1
[13] = Tmax in rhesus monkey at 33.3 mg/kg, po; format: ADME, organism-based, Macaca mulatta; set-up: dose 33.3 mg/kg, route oral; conditions: in vivo
How it was run: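 Oral gastric-intubation dose of 33.3 mg/kg in water given to rhesus monkeys under ketamine/Telazol anesthesia. Serial femoral-vein serum was sampled from 0.25 to 24 h and assayed by reverse-phase HPLC-UV at 266 nm. Time of peak was taken from a two-compartment model fitted with an absorption lag.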

[14] = Cmax in rhesus monkey at 33.3 mg/kg, po; format: ADME, organism-based, Macaca mulatta; set-up: dose 33.3 mg/kg, route oral; conditions: in vivo; how it was run: as §1
[15] = Oral bioavailability in rhesus monkey at 33.3 mg/kg; format: ADME, organism-based, Macaca mulatta; conditions: in vivo; how it was run: as §1
[16] = Biodistribution in rhesus monkey urine assessed as dose recovered unchanged at 33.3 mg/kg, po after 8 hrs; format: ADME, organism-based, Macaca mulatta; set-up: dose 33.3 mg/kg, route oral; conditions: read-out: Drug uptake
How it was run: (§2)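 Monkeys were catheterized and dosed with 33.3 mg/kg by i.v. or oral route under anesthesia. Urine was collected in intervals over 0–8 h. Untreated urine was incubated 12 h at 37°C in acetate/phosphate buffer pH 5.8 and spiked with AZT internal standard. Unchanged drug was quantified by HPLC-UV at 266 nm against urine standard curves of 0.1–100 µg/ml.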

[17] = Biodistribution in rhesus monkey urine assessed as dose recovered unchanged at 33.3 mg/kg, iv after 8 hrs; format: ADME, organism-based, Macaca mulatta; set-up: dose 33.3 mg/kg, route intravenous; conditions: read-out: Drug uptake; how it was run: as §2
Rhesus monkey [18] = test: Drug elimination in rhesus monkey assessed as beta-dioxolane-thymine-glucuronide elimination at 33.3 mg/kg, po; format: ADME, organism-based, Macaca mulatta; set-up: dose 33.3 mg/kg, route oral; conditions: in vivo
How it was run: (§3)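 Glucuronide was estimated indirectly in 0–8 h urine after a 33.3 mg/kg i.v. or oral dose. Urine was treated with β-glucuronidase (500 U/ml, freshly prepared) in acetate/phosphate buffer pH 5.8 for 12 h at 37°C. Untreated urine served as the parallel sample. Glucuronide was taken as the difference in parent drug between the two samples by HPLC-UV. Its presence was screened by ESI MS/MS.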

Rhesus monkey [19] = test: Drug elimination in rhesus monkey assessed as beta-dioxolane-thymine-glucuronide elimination at 33.3 mg/kg, iv; format: ADME, organism-based, Macaca mulatta; set-up: dose 33.3 mg/kg, route intravenous; conditions: in vivo; how it was run: as §3
[20] = Drug level in rhesus monkey cerebrospinal fluid at 33.3 mg/kg, iv after 1 hr; format: ADME, organism-based, Macaca mulatta; set-up: dose 33.3 mg/kg, route intravenous; conditions: read-out: Drug uptake
How it was run: (§4)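 Cerebrospinal fluid was drawn by cisternal or lumbar tap 1 and 2 h after a 33.3 mg/kg i.v. or oral dose in anesthetized rhesus monkeys. Samples were kept frozen at –70°C. AZT internal standard was added, and the sample was injected directly for HPLC-UV at 266 nm against water-based standards of 0.1–25 µg/ml.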

[21] = Drug level in rhesus monkey cerebrospinal fluid at 33.3 mg/kg, iv after 2 hrs; format: ADME, organism-based, Macaca mulatta; set-up: dose 33.3 mg/kg, route intravenous; conditions: read-out: Drug uptake; how it was run: as §4
[22] = Drug level in rhesus monkey cerebrospinal fluid at 33.3 mg/kg, po after 1 hr; format: ADME, organism-based, Macaca mulatta; set-up: dose 33.3 mg/kg, route oral; conditions: read-out: Drug uptake; how it was run: as §4
[23] = Drug level in rhesus monkey cerebrospinal fluid at 33.3 mg/kg, po after 2 hrs; format: ADME, organism-based, Macaca mulatta; set-up: dose 33.3 mg/kg, route oral; conditions: read-out: Drug uptake; how it was run: as §4
[24] = Ratio of drug level in cerebrospinal fluid to plasma of rhesus monkey at 33.3 mg/kg, iv after 1 hr; format: ADME, organism-based, Macaca mulatta, CSF/Plasma; set-up: dose 33.3 mg/kg, route intravenous
How it was run: (§5)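 CSF was taken by cisternal or lumbar tap at 1 and 2 h after a 33.3 mg/kg i.v. or oral dose, along with femoral-vein serum. Both were quantified by HPLC-UV at 266 nm with AZT internal standard. The ratio was CSF concentration divided by serum concentration at the same time.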

[25] = Ratio of drug level in cerebrospinal fluid to plasma of rhesus monkey at 33.3 mg/kg, iv after 2 hrs; format: ADME, organism-based, Macaca mulatta, CSF/Plasma; set-up: dose 33.3 mg/kg, route intravenous; how it was run: as §5
[26] = Ratio of drug level in cerebrospinal fluid to plasma of rhesus monkey at 33.3 mg/kg, po after 1 hr; format: ADME, organism-based, Macaca mulatta, CSF/Plasma; set-up: dose 33.3 mg/kg, route oral; how it was run: as §5
[27] = Ratio of drug level in cerebrospinal fluid to plasma of rhesus monkey at 33.3 mg/kg, po after 2 hrs; format: ADME, organism-based, Macaca mulatta, CSF/Plasma; set-up: dose 33.3 mg/kg, route oral; how it was run: as §5
Rhesus monkey [28] = test: Tlag in rhesus monkey at 33.3 mg/kg, po; conditions: in vivo
[29] = Oral bioavailability in rhesus monkey; format: ADME, organism-based, Macaca mulatta; conditions: in vivo
[30] = Oral bioavailability in cynomolgus monkey; format: ADME, organism-based, Macaca fascicularis; conditions: in vivo
[31] = Oral bioavailability in mouse; format: ADME, organism-based; conditions: in vivo
[32] = Oral bioavailability in human; format: ADME, organism-based; conditions: in vivo
[33] = Drug elimination in monkey urine after 30 days; format: ADME, organism-based, Macaca mulatta; conditions: rhesus monkey, Activity
Rhesus monkey [34] = test: AUC in rhesus monkey; format: ADME, organism-based, Macaca mulatta, Plasma; conditions: in vivo
[35] = Central volume of distribution in rhesus monkey; format: ADME, organism-based, Macaca mulatta; conditions: in vivo, read-out: Vc
[36] = Volume of distribution at steady state in rhesus monkey; format: ADME, organism-based, Macaca mulatta; conditions: in vivo, read-out: Vdss

SMILES: Nc1nc2c(ncn2[C@H]2CO[C@@H](CO)O2)c(=O)[nH]1
Cmax [1]: 50 µM

SMILES: Cc1cn([C@H]2C[C@H](N=[N+]=[N-])[C@@H](CO)O2)c(=O)[nH]c1=O [ZIDOVUDINE]
bioavailability [2]: 90%
half-life [3]: 0.8 h

SMILES: Nc1nc(N)c2ncn([C@H]3CO[C@@H](CO)O3)c2n1 [AMDOXOVIR]
bioavailability [29]: 30%

SMILES: Nc1nc(=O)n([C@H]2CO[C@@H](CO)O2)cc1F
bioavailability [29]: 38%
Cmax [1]: 34.4 µM
AUC (Rhesus monkey [34]): 197 µM·h
half-life [3]: 2.48 h
Vd [35]: 0.53 L/kg
Vd [36]: 0.53 L/kg

The next lines start with the values.

clearance [4]: 6 mL/min/kg
Vd [5]: 0.52 L/kg
half-life [6]: 2.16 h
Vd [7]: 1.02 L/kg
AUC [8]: 416 µM·h
MRT [9]: 2.88 h
CL renal [10]: 3 mL/min/kg
AUC [11]: 387 µM·h
MRT [12]: 3.26 h
Tmax [13]: 0.5 h
Cmax [14]: 105 µM
bioavailability [15]: 95%
dose excreted at 8 h [16]: 48%
dose excreted at 8 h [17]: 40%
Drug uptake (Rhesus monkey [18]): 8%
Drug uptake (Rhesus monkey [19]): 4%
concentration at 1 h [20]: 7.8 µM
concentration at 2 h [21]: 12.3 µM
concentration at 1 h [22]: 3.2 µM
concentration at 2 h [23]: 4.2 µM
Kp at 1 h [24]: 0.09
Kp at 2 h [25]: 0.18
Kp at 1 h [26]: 0.05
Kp at 2 h [27]: 0.06
Tlag (Rhesus monkey [28]): 0.51 h
SMILES: Cc1cn([C@H]2CO[C@@H](CO)O2)c(=O)[nH]c1=O

bioavailability [2]: 25%
bioavailability [30]: 83%
bioavailability [31]: 100%
bioavailability [32]: 100%
half-life [3]: 0.8 h
dose excreted at 720 h [33]: < 50%
SMILES: Cc1cn([C@H]2C=C[C@@H](CO)O2)c(=O)[nH]c1=O [STAVUDINE]
